According to ChEMBL document CHEMBL4613213, “Anibamine and Its Analogues: Potent Antiplasmodial Agents from Aniba citrifolia” (J Nat Prod, 2020):
Active and inactive are the calls of the source. No cut-off for these calls is given here.

Experiments:
[1] = test system: Plasmodium falciparum; test: Antiplasmodial activity against Plasmodium falciparum Dd2 assessed as reduction in parasite growth after 72 hrs by SYBR Green 1 staining based assay; assay type: functional, organism-based
Method in brief: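 Dd2 cultures started at ring stage, 1% hematocrit and 1% parasitemia. Grown 72 h at 37 °C in 5% CO2/5% O2/90% N2 across increasing drug concentrations. Viability read by SYBR Green I DNA quantitation in lysis buffer. IC50 from nonlinear regression; mean of three independent determinations, each in triplicate, ± SEM.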

[2] = Hemolytic activity in human RBC; assay type: cell-based, Erythrocyte; details: human red blood cells (erythrocytes)
[3] = test system: Plasmodium falciparum; test: Antiplasmodial activity against Plasmodium falciparum Dd2 schizonts form infected in erythrocytes assessed as reduction in parasite growth at 1 uM after 6 hrs by Giemsa staining based light microscopic method; assay type: functional, organism-based
Method in brief: (§1)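 Compound added at schizont stage (40–42 post-invasion). Morphology assessed on Giemsa-stained thin blood smears at 6, 24 and 48 h of treatment and compared with untreated controls. Two or more independent experiments.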

[4] = test system: Plasmodium falciparum; test: Antiplasmodial activity against Plasmodium falciparum Dd2 schizonts form infected in erythrocytes assessed as reduction in reinvasion at 1 uM after 6 hrs by Giemsa staining based light microscopic method; assay type: functional, organism-based; method in brief: as §1
[5] = test system: Plasmodium falciparum; test: Antiplasmodial activity against Plasmodium falciparum Dd2 schizonts form infected in erythrocytes assessed as reduction in ring stage formation at 1 uM after 6 hrs by Giemsa staining based light microscopic method; assay type: functional, organism-based; method in brief: as §1
[6] = test system: Plasmodium falciparum; test: Antiplasmodial activity against Plasmodium falciparum Dd2 schizonts form infected in erythrocytes assessed as reduction in trophozoites formation at 1 uM after 48 hrs by Giemsa staining based light microscopic method; assay type: functional, organism-based; method in brief: as §1
[7] = test system: Plasmodium falciparum; test: Antiplasmodial activity against Plasmodium falciparum Dd2 schizonts form infected in erythrocytes assessed as morphological defects formation at 1 uM after 48 hrs by Giemsa staining based light microscopic method; assay type: functional, organism-based; method in brief: as §1
[8] = test system: A2780; test: Cytotoxicity against human A2780 cells assessed as reduction in cell viability after 2 days by AlamarBlue assay; assay type: ADME, cell-based; details: A2780, 48 h
[9] = test system: Plasmodium falciparum; test: Antiplasmodial activity against Plasmodium falciparum Dd2 schizonts form infected in erythrocytes assessed as reduction in parasite growth at 0.5 uM after 6 hrs by Giemsa staining based light microscopic method; assay type: functional, organism-based; method in brief: as §1
[10] = test system: Plasmodium falciparum; test: Antiplasmodial activity against Plasmodium falciparum Dd2 schizonts form infected in erythrocytes assessed as reduction in reinvasion at 0.5 uM after 6 hrs by Giemsa staining based light microscopic method; assay type: functional, organism-based; method in brief: as §1
[11] = test system: Plasmodium falciparum; test: Antiplasmodial activity against Plasmodium falciparum Dd2 schizonts form infected in erythrocytes assessed as reduction in ring stage formation at 0.5 uM after 6 hrs by Giemsa staining based light microscopic method; assay type: functional, organism-based; method in brief: as §1
[12] = test system: Plasmodium falciparum; test: Antiplasmodial activity against Plasmodium falciparum Dd2 schizonts form infected in erythrocytes assessed as reduction in trophozoites formation at 0.5 uM after 48 hrs by Giemsa staining based light microscopic method; assay type: functional, organism-based; method in brief: as §1
[13] = test system: Plasmodium falciparum; test: Antiplasmodial activity against Plasmodium falciparum Dd2 schizonts form infected in erythrocytes assessed as morphological defects at 0.5 uM after 48 hrs by Giemsa staining based light microscopic method; assay type: functional, organism-based; method in brief: as §1
[14] = test system: Plasmodium falciparum; test: Antiplasmodial activity against Plasmodium falciparum Dd2 ring stage form infected in erythrocytes assessed as reduction in parasite growth at 0.5 uM after 6 to 72 hrs by Giemsa staining based light microscopic method; assay type: functional, organism-based
Method in brief: (§2)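 Compound added at ring stage (2–4 h post-invasion). Development followed on Giemsa-stained thin blood smears after 6, 24, 48 and 72 h of treatment and compared with untreated controls. Two or more independent experiments.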

[15] = test system: Plasmodium falciparum; test: Antiplasmodial activity against Plasmodium falciparum Dd2 ring stage form infected in erythrocytes assessed as reduction in reinvasion at 0.5 uM after 48 to 72 hrs by Giemsa staining based light microscopic method; assay type: functional, organism-based; method in brief: as §2
[16] = Plasmodium falciparum, Dd2, 72 h, read-out: IC50

SMILES: CCCCCCCC/C=C/c1c(C)nc(CCCOC)c(/C=C/CCCCCCCC)c1C
- IC50 [1, 16]: > 20 µM

SMILES: CCCCCCCC/C=C/c1c(C)cc(CCCOC)nc1C
- IC50 [1, 16]: 6.7 µM

SMILES: CCCCCCCCCCc1c(C)c(CCCCCCCCCC)c2[n+](c1C)CCCCC2
- IC50 [1, 16]: 0.077 µM
- HC50 [2]: > 58 µM
- Activity [3]: inactive
- Activity [4]: inactive
- Activity [5]: inactive
- Activity [6]: Active
- Activity [7]: Active

SMILES: CCCCCCCCCCc1c(C)nc(C)c(CCCCCCCCCC)c1C
- IC50 [1, 16]: > 20 µM

SMILES: CCCCCCCC/C=C/c1c(C)nc(C)c(/C=C/CCCCCCCC)c1C
- IC50 [1, 16]: > 20 µM

SMILES: CCCCCCCC/C=C\c1c(C)cc(CCCOC)nc1C
- IC50 [1, 16]: 6.3 µM

SMILES: CCCCCCCC/C=C/c1c(C)c(/C=C/CCCCCCCC)c2[n+](c1C)CCCC2
- IC50 [1, 16]: 0.061 µM
- HC50 [2]: > 58 µM
- Activity [3]: inactive
- Activity [4]: inactive
- Activity [5]: inactive
- Activity [6]: Active
- Activity [7]: Active

SMILES: C=CC[C@@]12C=C(OC)C(=O)[C@@H]([C@@H](c3ccc4c(c3)OCO4)[C@@H]1C)[C@@H]2O
- IC50 [1, 16]: > 100 µM
- IC50 [8]: 10 to 50 µM

SMILES: CCCCCCCC/C=C\c1c(C)nc(CCCOC)c(/C=C\CCCCCCCC)c1C
- IC50 [1, 16]: 19.3 µM

SMILES: CCCCCCCC/C=C\c1c(C)nc(C)c(/C=C\CCCCCCCC)c1C
- IC50 [1, 16]: > 20 µM

SMILES: C[C@@H]1CC[C@H]2[C@@H](C)C(=O)O[C@@H]3O[C@@]4(C)CC[C@@H]1[C@]32OO4 [ARTEMISININ]
- IC50 [1, 16]: 0.0065 µM

SMILES: C=CC[C@@]1(OC)C=C2C(=CC1=O)O[C@H](c1ccc3c(c1)OCO3)[C@H]2C
- IC50 [1]: Not Active
- IC50 [8]: 10 to 50 µM

SMILES: CCCCCCCC/C=C\c1c(C)nc(CCCOC)c(/C=C/CCCCCCCC)c1C
- IC50 [1, 16]: > 20 µM

SMILES: C.C=CC[C@]1(C(=O)OC)CC(=O)C[C@H](c2ccc3c(c2)OCO3)[C@H]1C
- IC50 [1, 16]: > 100 µM
- IC50 [8]: > 10 µM

SMILES: CCCCCCCC/C=C\c1c(C)c(/C=C\CCCCCCCC)c2[n+](c1C)CCCCC2
- IC50 [1, 16]: 0.067 µM
- HC50 [2]: > 58 µM
- Activity [9]: inactive
- Activity [10]: inactive
- Activity [11]: inactive
- Activity [12]: Active
- Activity [13]: Active

SMILES: COc1cc(C/C=C(\C)CCC=C(C)C)c(O)c(-c2cc3cc(OC)cc(C/C=C(\C)CCC=C(C)C)c3oc2=O)c1
- IC50 [1, 16]: 18.2 µM

SMILES: CCCCCCCCCCc1c(C)cc(C)[n+]2c1CCC2
- IC50 [1, 16]: 0.06 µM
- Activity [9]: inactive
- Activity [10]: inactive
- Activity [11]: inactive
- Activity [14]: inactive
- Activity [15]: inactive

SMILES: CCCCCCCC/C=C/c1c(C)cc(C)[n+]2c1CCC2
- IC50 [1, 16]: 0.058 µM
- Activity [9]: inactive
- Activity [10]: inactive
- Activity [11]: inactive
- Activity [14]: inactive
- Activity [15]: inactive

SMILES: CCCCCCCC/C=C/c1c(C)c(CCCCCCCCCC)c2[n+](c1C)CCC2
- IC50 [1, 16]: 0.244 µM
- IC50 [8]: 0.241 µM

SMILES: CCCCCCCC/C=C\c1c(CCCOC)nc(C)c(/C=C/CCCCCCCC)c1C
- IC50 [1, 16]: > 20 µM

SMILES: CCCCCCCC/C=C\c1c(C)cc(C)nc1C
- IC50 [1, 16]: > 20 µM

SMILES: C=CC[C@@]12C=C(OC)C(=O)[C@@H]([C@H](c3ccc4c(c3)OCO4)[C@H]1C)[C@H]2O
- IC50 [1]: Not Active
- IC50 [8]: 10 to 50 µM

SMILES: C=CCOc1cc2c(cc1OC)[C@H](C)[C@@H](c1ccc3c(c1)OCO3)O2
- IC50 [1, 16]: 30 µM
- IC50 [8]: 10 to 50 µM

SMILES: C=CC[C@@]12C=C(OC)C(=O)C=C1O[C@H](c1ccc3c(c1)OCO3)[C@H]2C
- IC50 [1, 16]: > 30 µM
- IC50 [8]: 10 to 50 µM

SMILES: C=CCc1c(O)c(OC)cc2c1O[C@H](c1ccc3c(c1)OCO3)[C@H]2C
- IC50 [1, 16]: 30 µM
- IC50 [8]: 10 to 35 µM

SMILES: CCCCCCCCCCc1c(C)cc(C)nc1C
- IC50 [1, 16]: > 20 µM

SMILES: CCCCCCCCCCc1c(C)cc(CCCOC)nc1C
- IC50 [1, 16]: 5.3 µM

SMILES: CCCCCCCC/C=C/c1c(C)c(/C=C/CCCCCCCC)c2[n+](c1C)CCCCC2
- IC50 [1, 16]: 0.06 µM
- HC50 [2]: > 58 µM
- Activity [9]: inactive
- Activity [10]: inactive
- Activity [11]: inactive
- Activity [12]: Active
- Activity [13]: Active

SMILES: CCCCCCCC/C=C/c1c(C)cc(C)nc1CCCOC
- IC50 [1, 16]: > 20 µM

SMILES: CCCCCCCC/C=C\c1c(C)c(/C=C\CCCCCCCC)c2[n+](c1C)CCC2 [AANIBAMINE]
- IC50 ([1]; read-out: IC50): 0.11 µM
- HC50 [2]: > 58 µM

SMILES: CCCCCCCCCCc1c(C)cc(C)nc1CCCOC
- IC50 [1, 16]: > 20 µM

SMILES: CCCCCCCC/C=C/c1c(C)cc(C)nc1C
- IC50 [1, 16]: > 20 µM

SMILES: CCCCCCCC/C=C/c1c(C)cc2[n+](c1C)CCC2
- IC50 [1, 16]: 0.171 µM
- Activity [9]: inactive
- Activity [10]: inactive
- Activity [11]: inactive
- Activity [14]: inactive
- Activity [15]: inactive

SMILES: CCCCCCCC/C=C\c1c(C)cc(C)nc1CCCOC
- IC50 [1, 16]: 8.8 µM

SMILES: CCCCCCCC/C=C\c1c(C)nc(C)c(/C=C/CCCCCCCC)c1C
- IC50 [1, 16]: 20 µM

SMILES: CCCCCCCCCCc1c(C)c(CCCCCCCCCC)c2[n+](c1C)CCCC2
- IC50 [1, 16]: 0.058 µM
- HC50 [2]: > 58 µM
- Activity [9]: inactive
- Activity [10]: inactive
- Activity [11]: inactive
- Activity [12]: Active
- Activity [13]: Active

SMILES: CCCCCCCCCCc1c(C)nc(CCCOC)c(CCCCCCCCCC)c1C
- IC50 [1, 16]: > 20 µM

SMILES: CCCCCCCC/C=C/c1c(C)c(/C=C/CCCCCCCC)c2[n+](c1C)CCC2
- IC50 [1, 16]: 0.096 µM
- HC50 [2]: > 58 µM
- Activity [9]: inactive
- Activity [10]: inactive
- Activity [11]: inactive
- Activity [12]: Active
- Activity [13]: Active
